These results are taken from paper PMC8842081 (The Journal of Biological Chemistry, 2022).

Entries after “also recorded” stand apart in the source; their conditions may differ. Where no end group is shown, it is not given here.

Data set [1] deals with BMP signaling (Vent2 reporter). The experiment in a line: BMP-responsive Vent2 reporter assay in Xenopus embryos. The format is in vivo, Xenopus tropicalis. To be noted: 20 nl of 50 μM dendrimer at stage 9, firefly normalized to Renilla. Summed up:
(§1)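 X. tropicalis embryos were co-injected at the 2-cell stage with 200 pg Vent-Luc (BMP) or Topflash (WNT) plus 100 pg Renilla-TK plasmid. At stage 9, 20 nl of 50 μM dendrimer in PBS went into the blastocoel; controls were bmp4 mRNA or lrp6 morpholino. Three pools of four embryos each were lysed at stage 14 to 15 for dual luciferase, firefly normalized to Renilla. Unpaired t test or one-way ANOVA.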
(In general: Reporter assays use an easily measured gene product as a stand-in for the process of interest.)

Data set [2] has as its system LGR4. The experiment in a line: Cell surface–binding assay, RSPO2-AP on LGR4-transfected HEK293T cells. The format is cell-based, human. Particulars: 20 μM dendrimer, 3 h. Summed up: (§2)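 HEK293T cells were transfected with BMPR1A-HA or LGR4. They were incubated with RSPO2-AP or RSPO3-AP conditioned medium from transiently transfected HEK293T cells, plus 20 μM dendrimer or 50 μM monomeric peptide, for 3 h or 16 h. Surface-bound AP was developed with BM-Purple chromogenic substrate, then imaged and quantified.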

In data set [3] the test system is P38 MAPK and P44/42 MAPK phosphorylation in HEPG2 cells. The experiment in a line: Western blot of pP38 and pP44/42 MAP kinases in HEPG2 cells. The format is cell-based, human. To be noted: HEPG2, BMP4 + RSPO2, 0.5 μM dendrimer, 1 h, starved overnight. On the technique in general: A western blot detects proteins with antibodies after separation by electrophoresis.

The test system of data set [4] is BMP4 signaling (pSmad1) in HEPG2 cells. Briefly: Western blot of pSmad1 in HEPG2 cells. The format is cell-based, human.
Data set [5] deals with RSPO2–BMPR1A interaction. Briefly: Cell surface–binding assay, RSPO2-AP on BMPR1A-transfected HEK293T cells. It is filed as cell-based, human. To be noted: for RSPO2 binding to BMPR1A transfected cells / RSPO2–BMPR1A binding after long-term dendrimer treatment: 20 μM dendrimer; for RSPO2 binding to BMPR1A transfected cells: n = 3; for RSPO2–BMPR1A binding after long-term dendrimer treatment: 16 h. In short, it runs like this:
as §2

For data set [6], the target named is RSPO2^TSP1–BMPR1A^ECD interaction (Homo sapiens, UniProt P36894). The experiment in a line: In vitro competitive binding assay. Particulars: for reduction of RSPO2^TSP1–BMPR1A^ECD interaction: 100 μM monomeric peptide, 3 h, AP activity, n = 2 to 3 experimental replicates. Summed up:
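Plates were coated overnight at 4 °C with 1 to 2 μg anti-HA and blocked 1 h in 5% BSA/TBST. HA-RSPO2 TSP1 conditioned medium was captured overnight. AP-BMPR1A ECD was then added for 3 h with 100 μM monomeric peptide (Cys→Ser; in DPBS pH 7.4) or a peptide concentration series. After TBST washes, bound AP was read with chemiluminescent substrate, and IC50 was fitted.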

In data set [7] the test system is RSPO3 binding to BMPR1A. Briefly: Cell surface–binding assay, RSPO3-AP on BMPR1A-transfected HEK293T cells. Particulars: 20 μM non-PEGylated dendrimer, 3 h; n = 3. It is filed as cell-based, human. Summed up:
as §2

Data set [8] has as its system BMPR1A-HA membrane staining in H1581 cells. Briefly: Immunofluorescence of BMPR1A-HA membrane localization in H1581 cells. To be noted: H1581 transfected with BMPR1A-HA, 0.5 μM dendrimer, 3 days. It is filed as cell-based, human.
For data set [9], the system named is pSmad1 in H1581 cells. Briefly: Western blot of pSmad1 in H1581 cells. The format is cell-based, human. Particulars: H1581 (elevated RSPO2), 0.5 μM dendrimer, 3 days.
For data set [10], the system named is WNT signaling (TopFlash reporter). Briefly: WNT-responsive TopFlash reporter assay in Xenopus embryos. The format is in vivo, Xenopus tropicalis. Particulars: 20 nl of 50 μM dendrimer at stage 9, firefly normalized to Renilla. In short, it runs like this:
as §1

The subject of data set [11] is Xenopus tropicalis embryos. Briefly: Xenopus embryo blastocoel microinjection, phenotype. It is filed as in vivo. Particulars: 20 nl of 50 μM dendrimer into blastocoel at stage 9. Summed up: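 X. tropicalis embryos from in vitro fertilization received 20 nl of 50 μM dendrimer in PBS into the blastocoel at stage 9, with bmp4 mRNA at the 4-cell stage as comparator. Embryos were cultured to tailbud stage 28 and scored blind for head size and ventral structures across two independent experiments.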

In data set [12] the test system is BMP target gene expression (sizzled). Briefly: Whole-mount in situ hybridization of sizzled in Xenopus gastrulae. Particulars: 20 nl of 50 μM dendrimer at stage 9, gastrulae stage 11. It is filed as in vivo, Xenopus tropicalis. Summed up:
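X. tropicalis embryos were injected at stage 9 into the blastocoel with 20 nl of 50 μM dendrimer in PBS; bmp4 mRNA injected radially at the 4-cell stage served as control. Embryos were fixed at gastrula stage 11 and processed by whole-mount in situ hybridization with a digoxigenin-labeled antisense sizzled probe. The sizzled-expressing area was quantified, pooled from two independent experiments.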

The subject of data set [13] is WNT-mediated activation of β-catenin in H1581 cells. The experiment in a line: Western blot of activated β-catenin in H1581 cells treated with WNT3A. It is filed as cell-based, human. To be noted: 0.5 μM dendrimer.
Data set [14] deals with pSmad1 in THP-1 AML cells. Briefly: Western blot of pSmad1 in THP-1 cells. It is filed as cell-based, human. To be noted: 3 days. In short, it runs like this:
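THP-1 cells were exposed for 3 days to 0.5 μM unmodified or N-PEG dendrimer, or 2.0 μM C-PEG dendrimer. Lysis was in Triton or RIPA buffer with protease inhibitors, followed by boiling in Laemmli/β-mercaptoethanol at 95 °C for 5 min. SDS-PAGE immunoblots were probed for phospho-Smad1 against total Smad1 and developed by ECL.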

In data set [15] the test system is THP-1 cells. The experiment in a line: Flow cytometry of CD11B^+ THP-1 cells. The format is cell-based, human. To be noted: THP-1, 3 days, 0.5/1.0/1.5 μM nonmodified, 2.0/3.0 μM N-PEG, 3.0/4.0 μM C-PEG dendrimer. A general note: In flow cytometry, cells or beads pass a laser one at a time.
Where [16] appears, read: 0.5 μM nonmodified or N-PEG dendrimer.

RSPO2^TSP1–BMPR1A^ECD interaction, sequence (P36894 24-152 limits assumed): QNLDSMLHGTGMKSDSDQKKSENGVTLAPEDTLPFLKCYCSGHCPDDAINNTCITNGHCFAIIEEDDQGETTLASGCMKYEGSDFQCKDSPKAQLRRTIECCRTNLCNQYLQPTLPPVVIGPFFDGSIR

In the case of RNNRTSGFKW [RW], in data set [1], the “endogenous BMP signaling (Vent2 reporter)” value is recorded as “enhanced endogenous BMP signaling”. Also, the “RSPO2 binding to LGR4 transfected cells” value in [2] is “without affecting LGR4 binding”. For the same substance, the “rescue of RSPO2-mediated decrease of pP38 and pP44/42 levels” value in [3] is “rescued the RSPO2-mediated decrease of pP38 and pP44/42 levels”. The “pSmad1 level without simultaneous treatment of RSPO2” value in data set [4] (HEPG2, 0.5 μM dendrimer, 3 days) is “no effect on pSmad1 level”. Moreover, the “rescue of RSPO2-mediated decrease of pSmad1 levels” value in data set [4] (HEPG2, BMP4 + RSPO2, 0.5 μM dendrimer, 1 h, starved 3 h) is “rescued the RSPO2-mediated”. The “rescue of RSPO3-mediated decrease of pSmad1 levels” value in [4] (HEPG2, BMP4 + RSPO3, 0.5 μM dendrimer, 1 h, starved 3 h) is recorded as “not the RSPO3-mediated decrease of pSmad1 levels”. Further, the “RSPO2 binding to BMPR1A transfected cells” value in data set [5] (3 h) is on record as “abolished RSPO2 binding”. Moreover, in [5], the “RSPO2–BMPR1A binding after long-term dendrimer treatment” value is “completely disrupt RSPO2–BMPR1A binding”. In addition, the “reduction of RSPO2^TSP1–BMPR1A^ECD interaction” value (“reduction” for short) in data set [6] is “strongest inhibition; also recorded: greater than 50%”. Further, the “RSPO3 binding to BMPR1A transfected cells” value in data set [7] was “unable to abolish RSPO3 binding”. The “increase in the number of cells showing BMPR1A-HA membrane staining” value in data set [8] was “approximately threefold”. Besides, in [9], the “phosphorylation of Smad1” value was “increased phosphorylation of Smad1”. Further, the “WNT signaling (TopFlash reporter)” value in data set [10] is “no effect on WNT signaling”. For the same substance, the embryotoxicity result in [11] (listed as RW^d) is “no Xenopus embryotoxicity”. Moreover, the sizzled expression result in data set [12] is given as “expanded BMP target gene expression (sizzled) toward the dorsal side”. In [13], the “WNT-mediated activation of β-catenin” value was “no effect”. Also, the “pSmad1 induction in THP-1 cells” value in data set [14] (setting [16]) is listed as “induced pSmad1”. In addition, the “induction of the number of CD11B^+ cells” value in data set [15] was roughly 10 fold.

Consider KMTMR [KR], for which, in data set [5] (3 h), the “RSPO2 binding to BMPR1A transfected cells” value is “no effect”. The “effect on RSPO2–BMPR1A interaction in vitro (Fig. S2A)” value in data set [6] (peptide treatment, concentration not given) is “did not affect RSPO2–BMPR1A interaction”. Also, the “increase in the number of cells showing BMPR1A-HA membrane staining” value in data set [8] is “but not KR^d treatment”. Further, in data set [11], the embryotoxicity result is recorded as “no embryotoxicity”. The “pSmad1 induction in THP-1 cells” value in data set [14] (setting [16]) is reported as “but not KR^d treatment”.

For DTILSPTIAE [DE], the “reduction” value in data set [6] is reported as “greater than 50%”.

Regarding “(PEG-RNNRTSGFKW)8-Lys4-Lys2-Lys-β-Ala [N-PEG RW^d]”, the “RSPO2 binding to BMPR1A transfected cells” value in data set [5] (3 h) was “abolished RSPO2 binding”. In addition, in [5], the “RSPO2–BMPR1A binding after long-term dendrimer treatment” value is recorded as “completely disrupt RSPO2–BMPR1A binding”.

With “(PEG-KMTMR)8-Lys4-Lys2-Lys-β-Ala [N-PEG KR^d]”, the “RSPO2 binding to BMPR1A transfected cells” value in data set [5] (3 h) is “no effect”.

Regarding “PEG-RW: RW peptide mini-PEGylated at both N and C termini ({mini‑PEG}-RNNRTSGFKW-{mini‑PEG})”, the “inhibition of RSPO2-AP binding to BMPR1A-transfected cells, short-term” value in data set [5] (50 μM PEGylated monomeric peptide, 3 h) was “inhibited RSPO2–BMPR1A interaction”.

Regarding SRRSKMTMRHSPG [SG], in [6], the “reduction” value is listed as “greater than 50%”.

On to “(RNNRTSGFKW-PEG)8-Lys4-Lys2-Lys-β-Ala [C-PEG RW^d]”, for which the “pSmad1 induction in THP-1 cells” value in [14] (2.0 μM C-PEG dendrimer) is given as “Elevated pSmad1 levels”.
